PG9 Ab binder: small molecules binding HIV-1 gp120 antibody PG9. inhibition, % at 6.7 µM. TR-FRET gp120-PG9 antibody binding. actives 0.43% (n = 360,000); in the data active means inhibition above about 8.5%
NR2E3 ag-1: activates human NR2E3 receptor; Q9Y5X4; CHO-S Gal4-NCOR/VP16-NR2E3 two-hybrid, luciferase; inhibition of corepressor binding, % at 3.98 µM; actives 0.35% (n = 360,000);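 active means inhibition above the mean of all tested compounds plus 3 SD, cut at about 70% in these data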;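 further: 0% = DMSO with NR2E3 transfected cells and 100% = cells lacking NR2E3 construct; higher means lower luciferase signal from less NR2E3 corepressor binding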
Target sequence (Q9Y5X4 whole entry, looked up, the tested form may be a part): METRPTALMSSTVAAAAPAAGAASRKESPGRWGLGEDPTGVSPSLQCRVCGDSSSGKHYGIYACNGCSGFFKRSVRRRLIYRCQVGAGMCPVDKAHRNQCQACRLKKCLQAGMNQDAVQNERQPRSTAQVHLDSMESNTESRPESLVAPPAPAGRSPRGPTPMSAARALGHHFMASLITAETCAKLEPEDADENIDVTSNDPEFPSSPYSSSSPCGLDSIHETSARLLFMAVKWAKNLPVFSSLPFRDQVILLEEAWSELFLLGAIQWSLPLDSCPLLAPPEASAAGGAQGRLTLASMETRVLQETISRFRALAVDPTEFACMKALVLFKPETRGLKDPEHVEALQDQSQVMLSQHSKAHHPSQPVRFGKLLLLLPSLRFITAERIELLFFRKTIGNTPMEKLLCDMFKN
VLA-4 inh: inhibition in a human VLA-4 binding assay; AID 2557; actives 0.2% (n = 330,000); P13612; inhibition, % (about 7 µM as worked out from the volumes in the protocol); VLA-4 expressing cells, ligand binding flow cytometry; in the data active means inhibition above about 50%
Rev-erbA mod: modulators of human Rev-erb alpha DNA binding | AID 1259318 | actives 0.79% (n = 370,000) | P20393 | activity, % at 10 µM | Rev-erbα–FITC-DNA binding, fluorescence polarization, 90 min;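 active means activity above about 14%, limit read from the data; passing the limit was not always enough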;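 further: 0% = DMSO wells with 35 nM protein and 100% = DMSO wells with 750 nM protein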
NR2E3 ag-2: activates human photoreceptor nuclear receptor NR2E3; GST-NR2E3/biotin-RetCOR TR-FRET, 1536-well; actives 0.12% (n = 320,000); Q9Y5X4; inhibition of corepressor binding, % at 4.78 µM;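 active means percent inhibition above the cutoff of mean plus 3 SD of all tested compounds, set per screening campaign, cut at about 20% in these data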;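 further: 0% = DMSO wells and 100% = biotin wells as full block of FRET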
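Test system – NR2E3–RetCOR corepressor complex · Quantity – NR2E3 fusion 1.35 nM · Buffer or medium – Tris pH 7.5 · Incubation – Compound–protein incubation for 5 h at 4 °C · Technique – TR-FRET, Eu(K)-anti-GST donor, streptavidin-D2 acceptor, ex 340, em 617/671 nm · Evaluation – percent inhibition of 671/617 nm emission ratio versus biotin and DMSO controls · Plate – 1536-well format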
NR2E3 ag conf: NR2E3 agonism confirmed in two-hybrid assay; inhibition, % at 3.98 µM; shares compounds with NR2E3 ag-1; AID 624378; CHO-S mammalian two-hybrid NR2E3-NCOR, luciferase luminescence; actives 51% (n = 2,300);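 active means average inhibition above a cutoff equal to the mean inhibition of all tested compounds plus one SD, cut at about 70% in these data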;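 further: 0% = DMSO in NR2E3 cells and 100% = DMSO in cells lacking NR2E3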
VP16 counter: reduces GAL4-VP16 reporter signal in NR2E3 counterscreen; shares compounds with NR2E3 ag-1; CHO-S GAL4-VP16 luciferase reporter, luminescence; inhibition, % at 3.98 µM; actives 29% (n = 2,300); AID 624379;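 active means mean inhibition above a cutoff equal to the average over all tested compounds plus one standard deviation, cut at about 70% in these data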;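 further: luciferase from a UAS reporter driven by GAL4-VP16 transactivation; 0% = DMSO with VP16-transfected cells and 100% = DMSO with cells lacking VP16; higher means less reporter light so more repression of VP16 activity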
An asterisk follows results filed as active; . = no result shown. The list is not random: actives were taken first. Their share in the collection is about 1.6%.

SMILES	PG9 Ab binder	NR2E3 ag-1	VLA-4 inh	Rev-erbA mod	NR2E3 ag-2	NR2E3 ag conf	VP16 counter
CCCNC(=O)Cn1cccc1C(=O)c1ccccc1	-0.4	89.3*	5.2	0.3	-2.4	22.1	11.5
Cc1cc(C(=O)COc2cccnc2[N+](=O)[O-])c(C)n1Cc1cccs1	-2.0	69.8	-2.4	-2.4	0.7	73.2*	57.6
CCOC(=O)CNC(=O)c1sc(NC(=O)c2ccccc2)nc1C	-0.5	49.2	3.7	1.7	-1.1	3.1	-20.9
CC(C)C(=O)NC(c1ccccc1)c1cc([N+](=O)[O-])c2cccnc2c1O (centres undefined)	-0.6	20.0	-2.9	3.9	2.1	.	.
Cc1ccc(S(=O)(=O)N2CCN(c3ncnc4sccc34)CC2)cc1C	-0.2	105.2*	.	-4.0	.	91.2*	78.9*
CCC(C)Nc1nc(-c2cccc(OC)c2O)nc2ccccc12 (centres undefined)	-0.2	-15.0	-0.3	2.1	0.1	.	.
CCC(=O)NC(c1cccs1)c1cc([N+](=O)[O-])c2cccnc2c1O (centres undefined)	0.5	62.5	-5.0	4.9	0.3	93.7*	51.5
COc1ccc(CNC(=O)c2ccc3ccccc3n2)cc1OC	0.2	85.0*	-4.9	-4.2	-1.3	60.3	43.9
N#Cc1c(SCC(N)=O)nc(-c2ccccc2)c2c1CCCC2	4.2	-35.1	-12.6	5.7	1.1	.	.
COc1ccc(CCNC(=O)C2CC3Cn4c(nc5cc6ccccc6cc54)C3N2C)cc1 (centres undefined)	0.8	53.4	2.5	-4.6	-3.3	31.8	34.5
Cc1c2ccccc2cc[n+]1CCCS(=O)(=O)[O-]	-1.0	12.1	11.6	0.3	0.6	.	.
CC1CCc2nc(NC(=O)CSc3nc4ccccc4o3)sc2C1 (centres undefined)	0.7	84.4*	5.8	-3.1	0.7	61.7	56.9
COc1cc(CCc2ccccc2)c(C(=O)O)c(O)c1CC=C(C)C	-0.1	84.9*	.	-7.6	.	99.2*	78.4*
NC(=O)c1c(NC(=O)CSc2nc3c(c(C(F)(F)F)n2)CCc2ccccc2-3)sc2c1CCCC2	.	-5.3	-15.1	12.5	-1.1	.	.
Cc1cc(C(=O)COC(=O)c2ccccc2Br)c(C)n1CC1CCCO1 (centres undefined)	-0.3	88.8*	3.1	2.2	-1.4	80.5*	70.8*
COc1cc(CCc2ccccc2)c(C(=O)O)c(O)c1C/C=C(/C)CCC=C(C)C	0.6	50.2	.	1.8	.	98.4*	71.3*
COCCCNC(=O)CNC(=O)c1nn(-c2ccc(OC)cc2OC)c(=O)c2ccccc12	-1.3	1.0	-7.9	1.6	1.4	.	.
COc1ccc(-n2nc(C(=O)NCC(=O)Nc3cc(OC)c(OC)c(OC)c3)c3ccccc3c2=O)cc1Cl	0.3	-8.0	-25.1	-0.1	-1.8	.	.
Cn1c(/C=C/c2ccccc2[N+](=O)[O-])nc2ccccc2c1=O	0.7	-18.3	1.6	5.0	.	.	.
CSc1nnc(NC(=O)c2nc(S(=O)(=O)Cc3cccc(C)c3)ncc2Cl)s1	-0.4	49.1	9.9	-1.3	7.1	47.0	9.9
CC(C)N=C(N)N=C(N)Nc1ccc(Cl)cc1	-2.0	89.1*	-10.0	-5.0	3.0	87.8*	60.0
COC(=O)c1cc(-c2cccc([N+](=O)[O-])c2)c2c(=O)[nH]c(=O)n(C)c2n1	-2.1	22.3	-6.2	-3.5	2.4	.	.
O=C(CCCN1C(=O)S/C(=C\C=C\c2ccccc2)C1=O)Nc1ccc(C(=O)O)cc1	-1.2	54.4	0.6	-9.2	0.7	8.0	58.0
C[C@@H](NC(=O)c1ncn2c1c(=O)[nH]c1cccnc12)c1ccccc1	0.1	-12.9	.	0.1	.	.	.
COc1ccc(C(=O)NC2CCCc3c2cnn3-c2cccc(C)c2C)o1 (centres undefined)	-2.4	65.2	-97.0	-4.1	1.5	31.9	30.1
SMILES	PG9 Ab binder	NR2E3 ag-1	VLA-4 inh	Rev-erbA mod	NR2E3 ag-2	NR2E3 ag conf	VP16 counter
CCCc1ccc(Oc2c(-c3ccc(O)c(C)c3O)n[nH]c2C)cc1	0.7	15.0	-9.7	-3.3	-2.0	.	.
NS(=O)(=O)c1ccc(N2CCCCS2(=O)=O)cc1	.	.	.	1.9	.	.	.
CC(=O)Nc1ccc(Sc2ccc([N+](=O)[O-])o2)cc1	0.6	72.2*	.	-2.5	.	92.6*	4.0
C1CCC(NC2=NCCO2)CC1	-1.0	-23.4	.	1.7	.	.	.
CN(CCCn1cnc2c(OCc3ccccc3)ncnc21)Cc1ccco1	0.7	1.4	.	2.9	.	.	.
O=C(NNS(=O)(=O)c1ccc(F)cc1F)C1Cc2c(ccc3ccccc23)O1 (centres undefined)	-3.0	60.9	-0.3	5.0	3.3	84.7*	71.9*
O=C(CCNC(=O)c1ccccc1)OCC(=O)c1cccc(Cl)c1	-0.1	4.9	3.9	-1.2	4.5	.	.
O=C(CCCN1C(=O)/C(=C/c2ccccc2Cl)SC1=S)NNC(=O)c1cccnc1	-0.8	59.5	-3.4	-3.2	-1.2	-0.9	34.6
O=C(Nc1ccc(F)cc1)OCCN1C(=O)CCC12CCC(c1ccccc1)CC2 (centres undefined)	.	.	.	9.9	.	.	.
O=C(CSc1nnc(NC(=O)C2CC2)s1)NCc1ccccc1	-0.6	68.1	13.3	1.5	1.8	-24.6	-8.6
CC(=NNc1nc2ccccc2s1)c1ccncn1	-1.8	63.2	.	-3.4	.	-208.0	-202.7
CC(=O)NC(c1cccs1)c1cc([N+](=O)[O-])c2cccnc2c1O (centres undefined)	-0.3	80.6*	12.6	-1.2	1.5	97.6*	54.5
CC(=O)N1CCN(c2ccc(NC(=O)c3ccc4c(c3)OCO4)cc2)CC1	-3.3	5.8	18.6	4.7	0.3	.	.
O=C1c2ccccc2C(=O)N1Nc1ccccc1	-0.3	58.3	-3.8	3.6	0.7	18.8	20.1
Cc1ccc(-n2c(Cc3cccs3)nnc2SCC(=O)Nc2cccc3ccccc23)cc1	.	.	.	-1.0	.	.	.
O=C1NC(=O)/C(=C/c2ccccc2OCc2ccccc2)S1	-0.3	51.0	-0.3	-8.9	4.5	57.4	45.2
Cc1cc(C(=O)COc2ccccc2C(N)=O)c(C)n1CC1CCCO1 (centres undefined)	1.5	68.8	0.0	0.4	0.9	90.1*	69.4
O=C(NCc1ccccc1)c1cnc(Cc2c[nH]c3ccccc23)c(I)c1	-1.8	14.7	.	1.7	.	.	.
CC(=O)N1CCc2cc(S(=O)(=O)N3CCc4ccccc43)ccc21	0.0	73.7*	1.4	3.2	1.7	51.0	46.9
C=CCn1c(C)cc(C(=O)COC(=O)c2ccc(N)c([N+](=O)[O-])c2)c1C	1.2	-128.8	5.5	7.2	1.5	.	.
COc1ccc(CNC(=O)c2cccc(S(=O)(=O)N3CCCCC3)c2)cc1OC	-2.2	55.4	13.5	-0.4	2.7	58.7	57.0
O=C(CN1C(=O)NC2(CCCC2)C1=O)OCCOc1ccc(Cl)cc1Cl	-1.7	-5.2	-0.6	3.8	-0.1	.	.
CC(C)(C)c1ccc(C(=O)O/N=C(\N)c2ccccc2)cc1	-1.1	81.2*	0.6	0.8	1.8	78.5*	73.5*
CC(=O)c1sc(NC(=O)c2cc(=O)c3ccccc3o2)nc1C	-2.7	-42.5	9.0	1.3	4.4	.	.

Bioassay records (PubChem)
